Experimental data as given in PubChem BioAssay.
Records with an inconclusive call do not appear.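 How the source made its calls, unless noted: active means inhibition over a set limit, the all-compound mean plus 3 SD, in both replicate runs; inconclusive means over that limit in just one replicate run; inactive means at or under that limit in both runs.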

How the values were obtained:
[1] = OD615 S. cerevisiae growth inhibition, permissive medium, pilot counter-assay, permissive growth control for S. cerevisiae lifespan shortening project (AID 705;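 active means growth inhibition above 25% in both replicates, a cutoff set 3 SD above the mean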); conditions: OD615, 24 h, at 10 µM, stronger effect = higher value
How it was run: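 System: Engineered DeaD yeast | Buffer or medium: SC raffinose/galactose permissive medium | Incubation: Cells pre-grown 4 h, then 24 h compound exposure, 30 °C humidified | Measured by: Absorbance (optical density) at 615 nm | Read-out: Reduction in yeast growth (OD615)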

[2] = Restrictive medium S. cerevisiae growth inhibition, OD615, pilot screen of yeast lifespan reduction project, restrictive growth control (AID 706;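 active means growth inhibition above a set limit, 3 SD over mean compound inhibition, in both replicates, cut at about 43% in these data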;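 further: modified DeaD lifespan yeast strain shifted to restrictive glucose medium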); conditions: OD615, 48 h, at 10 µM, stronger effect = higher value
How it was run: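 Material: modified S. cerevisiae; Medium: glucose-based CSMM-D restrictive medium; Compound dosing: one concentration, 10 µM final, 0.25% DMSO; Incubation: 48 h compound exposure at 30 °C; Measured by: OD615.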

[3] = viability gain of MRP-1-high H69AR cells under doxorubicin, pilot screen, MRP-1 activator project, CellTiter-Glo, duplicate (AID 807;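 active means viability increase at or above a cutoff of the median across tested compounds plus 3 SD, cut at about 8.5% in these data, passing the limit was not always enough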;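 further: compound pretreatment 18-22 h then 72 h combined with doxorubicin; 0% = doxorubicin alone and 100% = vehicle without doxorubicin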); conditions: H69AR viability with doxorubicin, CellTiter-Glo luminescence; at 10 µM; stronger effect = higher value
[4] = growth suppression of beta-catenin knockout HCT116, pilot screen, human colon tumor cells (AID 823;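 active means cell viability at or below a set limit in both duplicate runs, the limit being the all-compound median minus 4 SD, cut at about 23% in these data, passing the limit was not always enough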;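 further: 0% = wells killed by 20 µM Hyamine and 100% = untreated DMSO cell wells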); conditions: CellTiter-Glo, 60 h, at 10 µM, stronger effect = lower value
[5] = growth suppression of PTEN-deleted HCT116, pilot screen, cell-based, HCT116 clonal line, CellTiter-Glo (AID 824;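 active means viability at or below 27.92% in each of two runs, the all-compound median minus 4 SD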;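 further: 0% = 20 µM Hyamine control and 100% = vehicle cell control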); conditions: 60 h, at 10 µM, stronger effect = lower value
[6] = inhibitors of the yeast RAM network, pilot screen, dse1pr::URA3 reporter, 5-FOA selection (AID 869);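 further: 0% = DMSO wells with no growth and 100% = 10 µM 1-NA-PP1 with full growth; RAM network block rescues cells from 5-FOA so hits raise OD615 growth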; conditions: S. cerevisiae dse1pr::URA3 5-FOA growth, OD615, 2 d; at 10 µM; stronger effect = higher value; strain carries analog-sensitive mutant Cbk1 kinase
[7] = RAM signaling pathway blockade in yeast – S. cerevisiae, Pdr1DBD-CYC8 efflux-inhibited sensitized strain, primary screen (AID 1298;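 active means RAM network inhibition above 8.4% in each of two replicates, 3 SD over the compound average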;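 further: 0% = DMSO untreated cells without growth and 100% = 10 µM 1-NA-PP1 full growth; higher means more yeast growth rescued from 5-FOA killing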); conditions: S. cerevisiae cbk1-as DSE1-URA3 strain, 5-FOA growth OD615, 2 d; at 50 µM; stronger effect = higher value

COC(=O)c1cc2c(s1)-c1ccccc1OC2
inactive: growth inhibition [1] -11.1% | growth inhibition [2] 4.14% | viability increase [3] -4.57% | viability [4] 101% | viability [5] 95.7% | inhibition [6] 1.39% | RAM network inhibition [7] 3.14%

COc1ccc(CCN2CC34C=CC(O3)C(C(=O)NCc3ccccc3)C4C2=O)cc1OC (stereo unspecified)
inactive: growth inhibition [1] -2.83% | growth inhibition [2] -11.6% | viability increase [3] -1.24% | viability [4] 95.2% | viability [5] 93.9% | inhibition [6] 0.89% | RAM network inhibition [7] 9.27%

O=C(CCNS(=O)(=O)c1cccc2nonc12)NCc1cccs1
inactive: growth inhibition [1] -0.555% | growth inhibition [2] -14.2% | viability increase [3] -1.88% | viability [4] 96.3% | viability [5] 89.1% | inhibition [6] 2.46% | RAM network inhibition [7] 1.92%

COC(=O)C(C)Sc1ccc2nnc(-c3cccc(F)c3)n2n1 (stereo unspecified)
inactive: growth inhibition [1] 8.96% | growth inhibition [2] 14.9% | viability increase [3] -3.98% | viability [4] 94.7% | viability [5] 87.4% | inhibition [6] 2.51% | RAM network inhibition [7] 0.15%

Cc1onc(-c2ccccc2Cl)c1C(=O)N1CCCCC1C(=O)O (stereo unspecified)
inactive: growth inhibition [1] 0.56% | growth inhibition [2] -2.38% | viability increase [3] -1.22% | viability [4] 96.6% | viability [5] 98.6% | inhibition [6] 0.055% | RAM network inhibition [7] 4.06%

O=C(Cn1cnc2c(nnn2-c2ccccc2)c1=O)NCC1CCCO1 (stereo unspecified)
inactive: growth inhibition [1] -6.44% | growth inhibition [2] 8.14% | viability increase [3] -2.94% | viability [4] 100% | viability [5] 94.3% | inhibition [6] 1.41% | RAM network inhibition [7] 1.65%

CN(C)c1cccc(NC(=O)Cc2ccc(F)cc2)c1
inactive: growth inhibition [1] -11.6% | growth inhibition [2] -21.4% | viability increase [3] -4.02% | viability [4] 85.4% | viability [5] 84.2% | inhibition [6] 1.14% | RAM network inhibition [7] 5.85%

COc1cccc(-n2c(Cc3cc(=O)[nH]c(=O)[nH]3)nnc2SCC(=O)NC2CCCC2)c1
inactive: growth inhibition [1] -6.3% | growth inhibition [2] 8.16% | viability increase [3] -0.03% | viability [4] 101% | viability [5] 101% | inhibition [6] 2.87% | RAM network inhibition [7] -1.25%

O=S(=O)(c1cccc(-n2cnnn2)c1)N1CCOCC1
inactive: growth inhibition [1] -5.21% | growth inhibition [2] -3.17% | viability increase [3] -1.69% | viability [4] 94.3% | viability [5] 93% | inhibition [6] 1.6% | RAM network inhibition [7] 2.96%

CCCn1c(CCC(=O)O)ccc1-c1cccs1
inactive: growth inhibition [1] 5.45% | growth inhibition [2] 7.04% | viability increase [3] -2.75% | viability [4] 93.4% | viability [5] 102% | inhibition [6] 0.78% | RAM network inhibition [7] -0.03%

COc1ccc(S(=O)(=O)NCc2cn3c(C)csc3n2)cc1F
inactive: growth inhibition [1] -21% | growth inhibition [2] -8.7% | viability increase [3] 0.05% | viability [4] 94.1% | viability [5] 93.3% | inhibition [6] 0.86% | RAM network inhibition [7] -0.48%

Cc1ccccc1NC(=O)CC1SC(=NC2CCCCC2)NC1=O (stereo unspecified)
inactive: growth inhibition [1] -3.83% | growth inhibition [2] -12% | viability increase [3] -0.62% | viability [4] 102% | viability [5] 101% | inhibition [6] 1.62% | RAM network inhibition [7] 0.66%

Cc1noc(C(=O)N2CCN(c3ccc(F)cc3)CC2)c1Cl
inactive: growth inhibition [1] -12.6% | growth inhibition [2] -16.4% | viability increase [3] 1.26% | viability [4] 105% | viability [5] 101% | inhibition [6] 2.11% | RAM network inhibition [7] 9.11%

CSc1ccc(S(=O)(=O)N2CCN(Cc3ccc4c(c3)OCO4)CC2)cc1
inactive: growth inhibition [1] -2.74% | growth inhibition [2] 14.3% | viability increase [3] -4.46% | viability [4] 88.1% | viability [5] 86.3% | inhibition [6] 0.865% | RAM network inhibition [7] 6.37%

NC(=O)c1ccc(N2CCCCC2)c(N2C(=O)CCC2=O)c1
inactive: growth inhibition [1] -4.77% | growth inhibition [2] -17.9% | viability increase [3] -0.03% | viability [4] 102% | viability [5] 94.6% | inhibition [6] 2.69% | RAM network inhibition [7] 2.67%

Cc1ccc(-c2n[nH]c(=S)n2C)cc1
inactive: growth inhibition [1] -2.22% | growth inhibition [2] 11.2% | viability increase [3] -1.46% | viability [4] 97.5% | viability [5] 101% | inhibition [6] 2.21% | RAM network inhibition [7] 3.7%

Cc1c(C(=O)NCCCN2CCOCC2)sc2nc(-c3ccccc3)cn12
inactive: growth inhibition [1] -10.7% | growth inhibition [2] -11.8% | viability increase [3] -1.59% | viability [4] 92.2% | viability [5] 96% | inhibition [6] 3.44% | RAM network inhibition [7] -0.37%

O=C(O)c1c(F)c(F)c(F)c(F)c1-c1ccc(Cl)cc1
inactive: growth inhibition [1] -20% | growth inhibition [2] -19.6% | viability increase [3] -1.76% | viability [4] 98.9% | viability [5] 98.9% | inhibition [6] -0.105% | RAM network inhibition [7] 5.79%

CCN1CCn2c3c(c4cc(C)ccc42)CCCC31 (stereo unspecified)
inactive: growth inhibition [1] -4.94% | growth inhibition [2] -6.53% | viability increase [3] -2.11% | viability [4] 80.1% | viability [5] 74.9% | inhibition [6] 0.895% | RAM network inhibition [7] 0.21%

Cc1cc(C)c(S(=O)(=O)N2CCN(CCO)CC2)c(C)c1
inactive: growth inhibition [1] 4.04% | growth inhibition [2] 10.5% | viability increase [3] 0.8% | viability [4] 108% | viability [5] 97.4% | inhibition [6] 1.64% | RAM network inhibition [7] 2.45%

COC(=O)c1cc(OC)c(OC)cc1NC(=O)c1c(-c2ccccc2Cl)noc1C
inactive: growth inhibition [1] 5.77% | growth inhibition [2] -2.39% | viability increase [3] -5.69% | viability [4] 66.3% | viability [5] 60.2% | inhibition [6] 1.68% | RAM network inhibition [7] 4.85%

COCCCNC(=O)COc1cc(C)c(Cl)c(C)c1
inactive: growth inhibition [1] -3.79% | growth inhibition [2] -2.48% | viability increase [3] -1.76% | viability [4] 95.5% | viability [5] 96.3% | inhibition [6] -0.185% | RAM network inhibition [7] 1.45%

CC1=C(C(=O)OCC(C)C)C(c2ccccc2Cl)NC(=O)N1C (stereo unspecified)
inactive: growth inhibition [1] -4.34% | growth inhibition [2] -8.57% | viability increase [3] -3.3% | viability [4] 58.5% | viability [5] 67.8% | inhibition [6] 0.59% | RAM network inhibition [7] 1.74%

Cc1ccc(NS(=O)(=O)c2ccc3c(c2)oc(=O)n3C)cc1F
inactive: growth inhibition [1] -11% | growth inhibition [2] -10.8% | viability increase [3] 0.32% | viability [4] 89.1% | viability [5] 86.1% | inhibition [6] 1.1% | RAM network inhibition [7] 3.85%

CCCCCn1c(C(C)NC(=O)CCC)nc2ccccc21 (stereo unspecified)
inactive: growth inhibition [1] -3.78% | growth inhibition [2] -2.23% | viability increase [3] -1.22% | viability [4] 85.7% | viability [5] 88.7% | inhibition [6] -0.165% | RAM network inhibition [7] 2.32%

CSC1=N/C(=C\c2ccc(C)o2)C(=O)S1
inactive: growth inhibition [1] -2.35% | growth inhibition [2] 1.15% | viability increase [3] -2.31% | viability [4] 104% | viability [5] 102% | inhibition [6] 0.93% | RAM network inhibition [7] -0.21%

CC(C)c1nnc(NC(=O)CCN2C(=O)c3ccccc3C2=O)s1
inactive: growth inhibition [1] -11.7% | growth inhibition [2] -0.03% | viability increase [3] 0.32% | viability [4] 104% | viability [5] 106% | inhibition [6] 3.73% | RAM network inhibition [7] 5.82%

C=C(C)c1cccc(C(C)(C)NC(=O)N2CCN(c3ccccn3)CC2)c1
inactive: growth inhibition [1] -11.1% | growth inhibition [2] 0.485% | viability increase [3] -0.48% | viability [4] 75.8% | viability [5] 89.6% | inhibition [6] 1.06% | RAM network inhibition [7] 1.43%

CC1CC(NC(=O)CCn2c(=O)oc3ccccc32)CC(C)(C)C1 (stereo unspecified)
inactive: growth inhibition [1] 1.98% | growth inhibition [2] -2.1% | viability increase [3] -1.55% | viability [4] 97.1% | viability [5] 102% | inhibition [6] 1.02% | RAM network inhibition [7] 4.18%

CCOC(=O)c1sc(NC(=O)c2cc(S(=O)(=O)N3CCOCC3)ccc2C)nc1C
inactive: growth inhibition [1] -4.69% | growth inhibition [2] -10.3% | viability increase [3] -2.11% | viability [4] 92.3% | viability [5] 86.6% | inhibition [6] 0.57% | RAM network inhibition [7] 6.77%

COc1cccc(C2N(c3ccc(Cl)cc3)C(=O)C3CCCN32)c1 (stereo unspecified)
inactive: growth inhibition [1] -5.56% | growth inhibition [2] 1.89% | viability increase [3] 0.15% | viability [4] 97.5% | viability [5] 94.5% | inhibition [6] 1.04% | RAM network inhibition [7] 0%

CCCCCSc1nc2c(c(=O)[nH]c(=O)n2C)n1C(C)C
inactive: growth inhibition [1] -8.31% | growth inhibition [2] -3.84% | viability increase [3] 1.12% | viability [4] 89.5% | viability [5] 85.4% | inhibition [6] 1.3% | RAM network inhibition [7] 1.95%

O=C1CCC(=O)N1c1cccc(-c2nc3ccccc3o2)c1
inactive: growth inhibition [1] -7.93% | growth inhibition [2] -2.65% | viability increase [3] 0.42% | viability [4] 106% | viability [5] 105% | inhibition [6] -0.245% | RAM network inhibition [7] 4.59%
